Only a selection was taken, and hits are over-represented in it overall.
NALP3 yeast inh: NALP3 inflammasome inhibitors in reconstituted yeast, primary screen, luminescence, uHTS; Yeast reconstituted NLRP3/ASC/caspase-1, beta-gal luminescence, 24 h; inhibition, % at 10 µM; 0.39% of 330,000 active; AID 2825, 2010;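 active = inhibition of 50% or more; inactive = inhibition below 50%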;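 note: plate controls were induced DMSO wells for no effect and uninduced yeast grown without galactose for full effect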
NALP1 yeast inh: NALP1 inflammasome inhibitors in reconstituted yeast, colorimetric, S. cerevisiae, triplicate retest. S. cerevisiae NALP1/ASC/caspase-1 growth, X-gal OD620, 72 h. inhibition, % at 10 µM. 0.61% of 280,000 active. AID 2071, 2009; in the data active = inhibition mostly above about 24%, no sharp cut-off; inactive = mostly below about 32%
Calb FLC: C. albicans growth inhibition with fluconazole, primary screen, CaCi-2 strain, Alamar Blue fluorescence; C. albicans CaCi-2 + fluconazole, 48 h; growth inhibition, % (concentration not given with the values); 0.57% of 300,000 active; AID 1979, 2009;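 active = growth inhibition above about 58% in most replicates, limit read from the data, passing the limit was not always enough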;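 note: all wells also contain fluconazole at 8 µg/ml as a sub-toxic cotreatment; 0% = median of DMSO wells and 100% = median of geldanamycin control wells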
T cruzi repl: inhibitors of intracellular T. cruzi growth, primary screen, luminescence, NIH3T3 host cells | inhibition, % (no concentration beside the values) | T. cruzi beta-gal in NIH3T3, 90 h | AID 1885, 2009 | 1.4% of 300,000 active;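 active = mean inhibition across valid replicates above about 55%, limit read from the data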;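 note: signal also drops with host cell toxicity which is not excluded here; 0% = plate median of DMSO wells and 100% = zero luminescence signal; higher percent means less beta-gal luminescence so fewer parasites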
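compound dosing = single 50 nL compound addition per well in DMSO | material = NIH/3T3 host cells with β-galactosidase reporter T. cruzi | input = 5,000 host fibroblasts per well | timing = ≥90 h infection period, 3 h prior cell attachment | read-out basis = percent inhibition of parasite-derived β-gal signal | detection = GalScreen β-gal luminescence, detergent lysis, 60 min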
PolyA inh: polyadenylation inhibitors in yeast reporter cells, primary screen, luminescence, S. cerevisiae; S. cerevisiae SKY197-pL101 polyadenylation reporter, beta-gal luminescence; efflux-impaired pdr1/pdr3 knockout yeast; score 100 = 6 SD above DMSO; activity score, % at 12 µM; 0.02% of 300,000 active; AID 1875, 2009;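 active = lowest replicate activity score at least 50, where 100 means six control SD above control mean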;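 note: yeast exposed to compound for 9 h at 30 °C; higher score means more reporter readthrough which indicates perturbed polyadenylation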
Lmaj promast: Leishmania major promastigote growth inhibition, primary screen; 9% of 200,000 active; inhibition, % at 10 µM; Leishmania major promastigotes, resazurin fluorescence viability; in the data active = inhibition above about 50%;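 note: promastigotes grown with compound for 44 hours at 28 °C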
An asterisk follows results filed as active; ? = inconclusive; nt = no result shown.

SMILES	NALP3 yeast inh	NALP1 yeast inh	Calb FLC	T cruzi repl	PolyA inh	Lmaj promast
C=CCc1ccc(OCCCCNC2CCCC2)c(OC)c1	27.8	2.6	-4.5	27.7	6.0	88.8*
Cc1ccc(C(=O)CC(=O)c2ccccc2C)c(O)c1	-0.3	-8.0	81.1*	5.4	-2.2	nt
O=C(Nc1ncc(S(=O)(=O)c2ccc([N+](=O)[O-])cc2)s1)c1ccc2ccccc2c1	19.9	25.2	-11.9	55.0*	-5.8	99.4*
CN1CCC(=NNC(=O)CSc2ccc(Cl)cc2)CC1	-5.4	1.5	-22.7	-7.8	-0.2	-0.6
O=C1CN(C(=O)CSc2nc3ccccc3n2CCc2ccccc2)c2ccccc2N1	1.9	25.7	-44.3	3.3	1.9	58.1*
O=C(OCC(=O)N1CCN(c2ccccc2)CC1)C1CCCN1S(=O)(=O)c1ccc(Cl)cc1 (configuration not stated)	8.3	nt	nt	nt	nt	nt
CCOc1ccc(S(=O)(=O)N2CCC(C(=O)N3CCOCC3)CC2)cc1Cl	-5.8	-16.0	4.2	6.4	-25.5	nt
CCN(CC)c1ccc(NC(=O)c2ccccc2Br)cc1S(=O)(=O)Nc1ccccc1OC	9.2	7.5	-19.9	39.1	-6.0	96.7*
COc1ccc(-c2oc(=O)c3cc(OC)c(OC)cc3c2C#C[C@]2(O)CC[C@H]3[C@@H]4CCc5cc(OC)ccc5[C@H]4CC[C@@]32C)cc1	14.6	nt	nt	nt	nt	nt
O=C(CSc1nnc2c3ccccc3c3ccccc3c2n1)Nc1ccccc1	21.2	2.8	21.3	-9.1	-5.7	96.5*
CCOC(=O)c1c(NC(=O)COC(=O)c2ccc(NC(=O)CC#N)cc2)sc(C(=O)NC)c1C	13.4	nt	nt	nt	nt	nt
COc1ccc(C(CCNCc2ccc(OC(C)C)cc2)C(C)C)cc1 (configuration not stated)	34.1	15.8	14.8	32.9	10.5	nt
Cc1ccc(Nc2nc(-c3cccnc3)cs2)cc1C	7.6	17.4	-2.6	46.7	-2.1	nt
O=C(Nc1nc(-c2ccccc2)cs1)c1ccc(S(=O)(=O)N2CCc3ccccc32)cc1	21.3	14.0	-4.8	34.3	-6.3	98.7*
O=C(CN1CCCC1)Nc1ccc(-c2nc3cc(NC(=O)CN4CCCC4)ccc3o2)cc1	12.1	19.6	?	50.7	-4.9	100.5*
Cc1ccc(NC(=O)C(C)SCc2ccccc2)cc1 (configuration not stated)	35.2	6.8	-36.2	-10.2	4.7	nt
O=C(Nc1ccc(Cl)c([N+](=O)[O-])c1)C(Sc1ccccc1)c1ccccc1 (configuration not stated)	21.8	11.1	-5.0	64.3*	-19.4	35.1
O=C(Nc1ccc(Nc2ccncc2)cc1)c1ccc(Nc2ccnc3ccc([N+](=O)[O-])cc23)cc1	nt	8.6	-2.4	-5.9	8.1	nt
C=CCCCCCCCCC(=O)Nc1c[nH]c(=O)[nH]c1=O	25.5	8.3	-16.4	-31.2	29.8	93.4*
O=C(CN1CCCCCC1)N/N=C/c1ccc(Cl)c(Cl)c1	12.9	9.1	-3.7	-20.0	14.9	87.9*
O=c1c(Cc2c(F)cccc2Cl)c(O)ccn1CCCN1CCOCC1	18.4	10.3	-3.4	-18.8	0.3	-1.9
CC(C)(C)OC(=O)C[C@H]1C/C=C\C[C@@H](CC(=O)N(CCO)Cc2ccccc2)C(=O)NC[C@@H](c2ccccc2)OC1=O	22.8	nt	nt	nt	nt	nt
Cc1cccc(NC(=S)NC(NC(=O)OCc2ccccc2)C(Cl)(Cl)Cl)c1 (configuration not stated)	14.6	1.4	-6.8	57.0*	-11.7	33.0
O=C(O)c1ccc(N2CCc3ccccc32)c([N+](=O)[O-])c1	6.2	-7.3	5.5	-8.2	30.7	nt
COc1ccccc1N1CCc2c(C)nc3c(OC)cccc3c21	1.5	32.6	24.4	33.9	6.1	89.3*
CC(C)N(CCn1c(SCC(=O)N2CC(=O)Nc3ccccc32)nc2ccccc2c1=O)C(C)C	17.0	16.7	?	69.0*	17.9	8.6
COc1cccc(-c2cc(C(=O)Nc3ccncc3)c3ccccc3n2)c1	9.7	11.6	-8.9	47.8	-8.3	nt
COc1cc(-c2cc(C(=O)Nc3ccccc3N3CCOCC3)c3ccccc3n2)cc(OC)c1OC	7.8	10.7	-4.0	41.8	-2.0	60.6*

Compound activity (PubChem)
